# Screens deposited in PubChem BioAssay by Johns Hopkins Ion Channel Center.
# TRPC6 activator: mouse TRPC6 channel activators, primary screen, cell-based, HEK293, membrane potential dye; B-score at 10 µM; actives 0.13% (n = 310,000); AID 2550, 2010; HEK293-TRPC6 membrane potential dye fluorescence; active compounds read high; Short transient receptor potential channel 6 (Mus musculus), Q61143;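 active = B-score of the integrated fluorescence ratio above library mean plus 3 SD, and starting fluorescence ratio within library mean plus 5 SD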;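 note: higher score means more depolarization so channel activation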
# Target sequence (Q61143 whole entry, looked up): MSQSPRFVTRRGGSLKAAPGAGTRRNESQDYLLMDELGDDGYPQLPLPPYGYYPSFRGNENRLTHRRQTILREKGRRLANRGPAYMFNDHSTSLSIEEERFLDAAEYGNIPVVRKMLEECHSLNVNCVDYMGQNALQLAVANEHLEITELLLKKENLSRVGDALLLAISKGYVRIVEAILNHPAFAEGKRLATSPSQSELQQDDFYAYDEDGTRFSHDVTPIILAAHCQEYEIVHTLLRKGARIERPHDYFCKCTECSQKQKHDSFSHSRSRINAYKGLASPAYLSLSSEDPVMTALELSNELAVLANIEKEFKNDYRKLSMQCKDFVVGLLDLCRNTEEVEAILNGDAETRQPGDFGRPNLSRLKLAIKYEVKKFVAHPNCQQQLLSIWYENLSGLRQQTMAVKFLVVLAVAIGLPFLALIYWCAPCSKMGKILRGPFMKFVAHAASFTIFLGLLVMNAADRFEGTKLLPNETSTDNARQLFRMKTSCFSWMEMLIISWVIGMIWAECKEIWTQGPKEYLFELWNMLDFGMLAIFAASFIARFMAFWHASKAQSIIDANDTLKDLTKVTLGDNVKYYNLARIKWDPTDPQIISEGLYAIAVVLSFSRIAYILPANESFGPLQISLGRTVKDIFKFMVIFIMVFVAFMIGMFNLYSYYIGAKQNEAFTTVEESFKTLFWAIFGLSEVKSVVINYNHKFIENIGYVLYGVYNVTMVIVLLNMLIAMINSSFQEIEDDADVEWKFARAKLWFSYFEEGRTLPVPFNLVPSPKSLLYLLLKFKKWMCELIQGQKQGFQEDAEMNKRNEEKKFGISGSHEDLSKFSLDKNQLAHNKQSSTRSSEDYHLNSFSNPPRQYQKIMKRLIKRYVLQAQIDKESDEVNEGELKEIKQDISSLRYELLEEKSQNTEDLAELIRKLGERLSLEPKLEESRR
# TRPC6 inh: mouse TRPC6 channel inhibitors, primary screen, cell-based, HEK293, membrane potential dye | Short transient receptor potential channel 6 (Mus musculus), Q61143 | ACh-evoked depolarization; active compounds read low | B-score at 10 µM | actives 1.1% (n = 310,000);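 active = B-score under library mean minus 3 SD, initial fluorescence not abnormally high, positive integrated signal ratio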;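 note: B-score derived from integrated fluorescence ratio over the kinetic read; more negative B-score means stronger inhibition of depolarization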
# TRPC4 PAM: positive allosteric modulators of TRPC4, primary screen, cell-based, mouse TRPC4beta, HEK293 mu-opioid, Fluo-4 calcium. B-score at 10 µM. actives 0.42% (n = 310,000). DAMGO EC20, Fluo-4 Ca2+ flux; active compounds read high. Short transient receptor potential channel 4 (Mus musculus), Q9QUQ5. AID 2227, 2009;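 active = B-score of calcium response area above 5 SD of library B-scores, with initial fluorescence ratio within 5 SD of library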;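 note: B-score of integrated fluorescence ratio over time as area under calcium response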
# TRPC4 inh: inhibitors of mouse TRPC4 channel, primary screen, Fluo4 calcium, HEK293 TRPC4beta/mu-opioid cells | B-score at 10 µM | DAMGO-evoked Fluo4 calcium flux; active compounds read low | actives 0.39% (n = 300,000);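 active = B-score over 3 SD under the library average, no early fluorescence shift, positive overall ratio signal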
#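 Assay system: HEK293 cells with stable TRPC4beta plus mu-opioid receptor expression. Dosing: single dose. Measured by: Fluo4 Ca2+ flux fluorescence. Also added: DAMGO in two steps, submaximal then maximal. Read-out: B score from integrated Fluo4 fluorescence ratio.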
# TRPC4 agonist: activators of mouse TRPC4 channel, primary screen, Fluo4 calcium, HEK293 TRPC4beta/mu-opioid cells; Fluo4 calcium fluorescence; active compounds read high; B-score at 10 µM; actives 0.49% (n = 310,000);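 active = B-score above 5 SD of library B-scores, and initial fluorescence ratio not above library mean plus 5 SD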;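 note: positive B-score marks a calcium rise read as TRPC4 activation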
#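 Assay system: HEK293 cells stably co-expressing mouse TRPC4beta and mu-opioid receptor / Timing: Fluo4 dye loading 45 min at room temperature, 110 s recording / Signal: Fluo4 calcium-sensitive dye fluorescence, kinetic, 1 Hz baseline / Read-out: integrated baseline-normalised fluorescence ratio, converted to per-well B score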
# TRPC4 spec 2: second check of whether TRPC6 inhibitors also affect mouse TRPC4. actives 42% (n = 920). HEK293 TRPC4/MOR, membrane potential dye fluorescence; channel activated by saturating DAMGO dose. shares compounds with TRPC6 inh. inhibition, % at 10 µM;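 active = compounds whose fluorescence signal differed from control wells by over 3 SD, either direction, in both duplicate plates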
# TRPC4 spec: mouse TRPC4 modulation by TRPC6 hits, confirmation, selectivity assay for TRPC6 inhibitor project, cell-based, HEK293 TRPC4/mu-opioid, membrane potential dye; membrane potential fluorescence; activity change, negative = inhibition, % at 10 µM; actives 61% (n = 920); shares compounds with TRPC6 inh;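 active = rise or fall in signal beyond 3 SD of buffer-only wells in both replicate plates, either sign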;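 note: integrated kinetic ratio of fluorescence range over baseline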
# HEK293 MPD ctr 2-1: nonspecific membrane potential effects, parental HEK293, confirmation, counter-screen for TRPC6 inhibitor project, cell-based, second counter screen | shares compounds with TRPC6 inh | parental HEK293 membrane potential dye fluorescence; maximal acetylcholine challenge after compound addition | signal change vs control, % at 10 µM | actives 31% (n = 920);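 active = membrane potential signal moving either way by over 3 SD of the maximum-effect control, in both duplicate plates, meaning non-specific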
# HEK293 MPD ctr-1: membrane potential modulation in parental HEK293, confirmation, counter-screen for TRPC6 inhibitor project, cell-based; shares compounds with TRPC6 inh; actives 60% (n = 920); AID 2780, 2010; parental HEK293 membrane potential dye fluorescence; membrane potential signal change, % at 10 µM;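 active = membrane potential signal shifting up or down by more than 3 SD of buffer-only wells, on both duplicate plates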
# HEK293 MPD ctr-2: parental HEK293 membrane potential modulation, confirmation, counter-screen for TRPC6 modulator project, cell-based; membrane potential signal change, % at 10 µM; AID 488924, 2010; membrane potential dye fluorescence; actives 51% (n = 2,400); shares compounds with TRPC6 inh;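 active = membrane potential signal moves up or down beyond 5 SD from buffer-only wells, on both duplicate plates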
# HEK293 MPD ctr 2-2: second counter-screen for TRPC6 modulators: effect in parental HEK293 cells | shares compounds with TRPC6 inh | membrane potential dye fluorescence; after compound, maximal acetylcholine stimulation | inhibition, % at 10 µM | AID 488926 | actives 14% (n = 2,400);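 active = membrane potential signal drops by more than 5 SD from the mean control signal, in both duplicate plates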;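 note: plate controls were acetylcholine ECmax control wells for no effect and buffer only wells for full effect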
# TRPC4 ctr mod: TRPC4 modulation by TRPC6 hit compounds, confirmation, selectivity assay for TRPC6 modulator project, cell-based, HEK293 TRPC4/mu-opioid, membrane potential dye, mouse | membrane potential fluorescence | actives 69% (n = 2,400) | AID 488927, 2010 | percent change from control (negative = decrease, positive = increase), % at 10 µM | shares compounds with TRPC6 inh;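 active = membrane potential signal moved up or down beyond 5 SD of buffer control wells, in both duplicate plates, actives on both sides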;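 note: plate controls were assay buffer wells for no effect and DAMGO maximal-effect wells for full effect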
# TRPC4 ctr inh 2: mouse TRPC4 off-target activity of TRPC6 modulators, second screen; HEK293 TRPC4/mu-opioid, membrane potential dye fluorescence; stimulated with maximal-effect DAMGO; inhibition, % at 10 µM; AID 488928; shares compounds with TRPC6 inh; actives 55% (n = 2,400);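 active = drop in membrane potential signal beyond 5 SD of the control wells in both duplicate plates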;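 note: TRPC4 counter screen for TRPC6 hits run under conditions tuned for TRPC6 not TRPC4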
# TRPC6 block conf: mouse TRPC6 channel inhibitors, confirmation, HEK293 cells, membrane potential dye, duplicate; shares compounds with TRPC6 inh; ACh-evoked depolarization; inhibition, % at 10 µM; actives 43% (n = 3,300); AID 488960, 2010;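 active = fluorescence ratio falls more than 5 SD below the full-stimulation control mean, in both duplicate runs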;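 note: integrated fluorescence ratio of peak minus minimum over baseline after agonist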
# TRPC6 act conf: mouse TRPC6 channel activators, confirmation, HEK293 cells, membrane potential dye, duplicate; actives 11% (n = 2,800); activation, % at 10 µM; AID 488961, 2010; HEK293-TRPC6 membrane potential dye fluorescence, FDSS; shares compounds with TRPC6 inh;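 active = ratio signal rise beyond 5 SD above unstimulated control wells' mean, seen in both duplicate runs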;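 note: plate controls were buffer EC0 wells for no effect and acetylcholine ECmax response for full effect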
# Active calls of the source: *; i = inactive; / = no result shown; + = active, no number. In the library only some 2.3% were active in any assay of this set; here they are far more common.
SMILES,TRPC6 activator,TRPC6 inh,TRPC4 PAM,TRPC4 inh,TRPC4 agonist,HEK293 MPD ctr-2,HEK293 MPD ctr 2-2,TRPC4 ctr mod,TRPC4 ctr inh 2,TRPC6 block conf,TRPC6 act conf,others
O=C(Nc1cc(F)ccc1F)N1CCN(c2ccnc3cc(Cl)ccc23)CC1,i,i,i,i,i,/,/,/,/,/,/,
COc1ccc(-n2c(C)cc(C(=O)Cn3nnc4ccccc4c3=O)c2C)cc1,i,i,i,i,i,/,/,/,/,/,/,
Cc1csc2ncnc(N3CCN(C(=S)Nc4ccc(C(F)(F)F)cc4)CC3)c12,i,i,i,i,i,/,/,/,/,/,/,
Nc1c(-c2ccccc2)sc2ccc3ccccc3[n+]12,i,-5*,i,i,i,-99%*,i,-18%*,i,44%*,i,
COc1nc(-c2cccc([N+](=O)[O-])c2)nc2ccccc12,i,i,i,i,i,/,/,/,/,/,/,
CCNC(=S)N/N=C/c1cccc(C)c1,i,i,i,i,i,/,/,/,/,/,/,
Cc1oc(-c2ccccc2F)nc1CS(=O)CC(=O)NC1CCCCC1 (stereo not given),i,i,i,i,i,/,/,/,/,/,/,
COCCCNC(=O)CCn1nc(-c2ccc(Cl)cc2)ccc1=O,i,-5.2*,i,i,i,i,i,i,i,i,i,
Nc1nc(N2CCN(C(=O)c3ccco3)CC2)nc2ccccc12,i,-7.5*,i,i,i,/,/,/,/,i,i,TRPC4 spec 2=i;TRPC4 spec=-23%*;HEK293 MPD ctr 2-1=i;HEK293 MPD ctr-1=-412%*
Cc1onc(-c2c(Cl)cccc2Cl)c1NC(=O)N1CCSCC1,12*,i,i,i,i,i,i,i,i,i,i,
COc1ccc(CCN(C(=O)c2snc(C(N)=O)c2N)C(C(=O)NCC2CCCO2)c2ccc(F)cc2)cc1OC (stereo not given),i,i,i,i,i,/,/,/,/,/,/,
Cn1c(=O)c2c(nc(SCCN3CCOCC3)n2Cc2ccccc2Cl)n(C)c1=O,i,i,i,i,i,/,/,/,/,/,/,
CCOC(=O)c1c(NC(=O)C2CCCO2)sc(C)c1C (stereo not given),i,i,i,i,i,/,/,/,/,/,/,
COc1ccc2ccccc2c1CNCc1ccc(C)cc1,i,-8*,i,i,i,/,/,/,/,62%*,/,TRPC4 spec 2=50%*;TRPC4 spec=52%*;HEK293 MPD ctr 2-1=i;HEK293 MPD ctr-1=22%*
CCN(CC)CC(=O)N1c2ccccc2Sc2ccc(Cl)cc21,i,-8.2*,i,i,i,/,/,/,/,i,/,TRPC4 spec 2=i;TRPC4 spec=6.0%*;HEK293 MPD ctr 2-1=i;HEK293 MPD ctr-1=7.4%*
CCOc1cc(/C=C2\N=C(SC)SC2=O)cc([N+](=O)[O-])c1OC(C)=O,i,-5.1*,i,i,i,i,i,i,39%*,i,i,
CCOc1ccc(NC(=O)CC2C(=O)N(CC)C(=S)N2CCNC(C)=O)cc1 (stereo not given),i,-5.5*,i,i,i,i,i,i,i,i,i,
Cc1nn(-c2ccc(F)cc2)c(Cl)c1/C=C1\C(=O)Nc2ccccc21,i,i,i,i,i,/,/,/,/,/,/,
CCN(CC)CCNC(=S)NC(=O)c1cn(-c2ccccc2)nc1-c1ccc(OC)cc1,i,-5.1*,i,i,i,i,i,i,58%*,i,i,
CCOC(=O)c1cc2c(=O)n3ccccc3nc2n(CCCOC)c1=NC(=O)C(C)(C)C,i,-5.9*,i,i,i,-195%*,i,-27%*,56%*,50%*,i,
CCSC1=N/C(=C\c2ccc(C(=O)O)cc2)C(=O)S1,i,i,i,i,i,/,/,/,/,/,/,
CC1CCN(CC(=O)Nc2ccc(N3CCCCCC3)cc2)CC1,i,-5.4*,i,i,i,i,i,-17%*,38%*,i,i,
CC(C)OCCCN1CN(S(=O)(=O)c2ccc(Cl)cc2)c2nc3ccccc3nc21,i,i,i,i,i,/,/,/,/,/,/,
CN(C)c1cc(-c2ccc(Cl)c(Cl)c2)oc(=O)c1Cl,i,i,i,i,i,/,/,/,/,/,/,
